The values that follow come from ChEMBL document CHEMBL3400051, “Five new phorbol esters with cytotoxic and selective anti-inflammatory activities from Croton tiglium” (Bioorg Med Chem Lett, 2015).

The term IC50 denotes the concentration needed to halve the response being measured.

The test system of one test is K562. Put plainly: Cytotoxicity against human K562 cells assessed as cell viability after 72 hrs by CCK8 assay. To be noted: K562, 72 h. The class given is functional, cell-based. The procedure, abridged:
(§1)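 Cells grown in RPMI or DMEM with 10% FBS and 1% penicillin/streptomycin at 37 °C, 5% CO2. Seeded at 400-800 cells/well in 384-well plates, treated with a range of compound concentrations or solvent control for 72 h. CCK8 reagent added, absorbance read at 450 nm; IC50 from dose-response curves. Taxol positive control.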
For orientation: Tetrazolium dyes change colour on reduction, which living cells bring about.

In the next test the test system is MOLT-4. Put plainly: Cytotoxicity against human MOLT4 cells assessed as cell viability after 72 hrs by CCK8 assay. To be noted: MOLT-4, 72 h. Type of test: functional, cell-based. The procedure, abridged:
as §1

Test [1] can be described thus: Cytotoxicity against human U937 cells assessed as cell viability after 72 hrs by CCK8 assay. The note with it: U-937, 72 h. The class given is functional, cell-based. The procedure, abridged: as §1
The test system of the next test is HeLa. Nature of the test: Cytotoxicity against human HeLa cells assessed as cell viability after 72 hrs by CCK8 assay. Type of test: functional, cell-based. In outline:
as §1

Another test has as its system DU-145. Put plainly: Cytotoxicity against human DU145 cells assessed as cell viability after 72 hrs by CCK8 assay. Type of test: functional, cell-based. To be noted: DU-145, 72 h. In outline:
as §1

A further test relates to NCI-H1975. Put plainly: Cytotoxicity against human NCI-H1975 cells assessed as cell viability after 72 hrs by CCK8 assay. Type of test: functional, cell-based. The note with it: NCI-H1975, 72 h. In outline:
as §1

Test [2] in a line: Cytotoxicity against human HL60 cells assessed as cell viability after 72 hrs by CCK8 assay. The note with it: HL-60, 72 h. Type of test: functional, cell-based. The procedure, abridged:
as §1

Another test concerns HEK-293T. Put plainly: Cytotoxicity against human 293T cells after 44 hrs by MTT assay. Type of test: cell-based. In outline: (§2)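 Cells cultured in 88% DMEM, 12% FBS, 100 units/mL penicillin and streptomycin. Seeded at 2 × 10^5 cells/mL, 24 h at 37 °C in 5% CO2, then medium replaced with compound in growth medium at 80, 40, 20, 10 and 5 concentrations for 44 h. MTT (5 mg/mL) added for a further 4 h; absorbance at 490 nm. Untreated cells as negative control, Taxol positive control.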

Test [3] can be described thus: Cytotoxicity against human LX2 cells after 44 hrs by MTT assay. The class given is cell-based. The note with it: LX-2, 44 h. In outline: as §2
Test [4] has as its target T1, Prostaglandin G/H synthase 1 (Ovis aries, UniProt P05979).
T1 sequence (P05979 whole entry): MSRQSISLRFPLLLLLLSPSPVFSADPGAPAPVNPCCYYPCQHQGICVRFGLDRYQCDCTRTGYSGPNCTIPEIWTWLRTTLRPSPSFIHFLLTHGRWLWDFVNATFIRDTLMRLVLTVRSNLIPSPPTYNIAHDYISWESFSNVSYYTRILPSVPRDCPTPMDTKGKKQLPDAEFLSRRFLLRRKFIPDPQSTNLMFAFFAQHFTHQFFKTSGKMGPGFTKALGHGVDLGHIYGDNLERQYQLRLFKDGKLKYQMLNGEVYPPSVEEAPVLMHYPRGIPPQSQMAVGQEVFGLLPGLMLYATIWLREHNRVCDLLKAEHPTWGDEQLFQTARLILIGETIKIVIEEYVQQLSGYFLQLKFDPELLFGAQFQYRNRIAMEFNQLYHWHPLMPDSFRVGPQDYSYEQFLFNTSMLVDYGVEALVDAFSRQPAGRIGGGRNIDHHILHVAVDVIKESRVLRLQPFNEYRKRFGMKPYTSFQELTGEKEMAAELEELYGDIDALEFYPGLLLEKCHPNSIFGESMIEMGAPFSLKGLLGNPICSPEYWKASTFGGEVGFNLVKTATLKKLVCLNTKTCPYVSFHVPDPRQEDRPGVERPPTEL
Nature of the test: Inhibition of ovine COX1 using fluorometric substrate after 15 mins.

The target of test [5] is T2, Prostaglandin G/H synthase 2 (Homo sapiens, UniProt P35354).
T2 sequence (P35354 whole entry): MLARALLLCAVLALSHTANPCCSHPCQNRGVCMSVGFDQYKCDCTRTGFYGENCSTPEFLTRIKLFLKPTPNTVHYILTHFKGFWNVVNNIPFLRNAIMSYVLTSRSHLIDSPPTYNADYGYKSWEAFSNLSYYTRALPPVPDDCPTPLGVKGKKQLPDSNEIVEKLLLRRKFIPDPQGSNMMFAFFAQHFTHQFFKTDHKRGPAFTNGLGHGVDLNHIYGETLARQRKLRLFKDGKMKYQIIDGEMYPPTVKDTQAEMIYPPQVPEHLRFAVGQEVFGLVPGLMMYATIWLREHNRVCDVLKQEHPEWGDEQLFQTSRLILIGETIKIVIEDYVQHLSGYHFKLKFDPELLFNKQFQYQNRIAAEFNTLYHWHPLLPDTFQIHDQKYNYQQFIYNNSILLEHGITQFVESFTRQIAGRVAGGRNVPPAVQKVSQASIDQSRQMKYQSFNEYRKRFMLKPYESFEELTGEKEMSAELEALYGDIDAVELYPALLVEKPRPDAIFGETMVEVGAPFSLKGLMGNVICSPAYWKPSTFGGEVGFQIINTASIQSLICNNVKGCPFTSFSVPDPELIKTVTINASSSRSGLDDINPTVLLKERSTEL

The next test has as its system MCF7. Nature of the test: Cytotoxicity against human MCF7 cells assessed as cell viability after 72 hrs by CCK8 assay. To be noted: MCF7, 72 h. The class given is functional, cell-based. In outline: as §1
The test system of another test is A549. Nature of the test: Cytotoxicity against human A549 cells assessed as cell viability after 72 hrs by CCK8 assay. The class given is functional, cell-based. The note with it: A549, 72 h. The procedure, abridged:
as §1

Test [6] is described as follows: Cytotoxicity against human SGC7901 cells assessed as cell viability after 72 hrs by CCK8 assay. The class given is functional, cell-based. The note with it: SGC-7901, 72 h. In outline: as §1

SMILES strings stand for the structures.

Consider `C/C=C(\C)C(=O)O[C@@H]1[C@@H](C)[C@@]2(O)[C@@H](C=C(CO)C[C@]3(O)C(=O)C(C)=C[C@@H]23)[C@@H]2C(C)(C)[C@]12OC(=O)C(C)CC` (stereo partly drawn), for which the 50% inhibitory concentration (IC50) was 2.2 µM with K562; 1 µM in the test on MOLT-4; 2.6 µM in [1]; 10 µM with HeLa; 5 µM in the test with DU-145; 10 µM in the test with NCI-H1975. The half-inhibitory concentration (IC50) was 1.2 µM in test [2]; 157 µM in the test with HEK-293T; > 500 µM in test [3]; > 50 µM in test [4]; > 50 µM in test [5].
`CCC(C)C(=O)O[C@@]12[C@H](OC(C)=O)[C@@H](C)[C@@]3(O)[C@@H](C(=O)C(CO)=C[C@]4(O)C(=O)C(C)=C[C@@H]34)[C@@H]1C2(C)C` (stereo partly drawn): the IC50 with K562 is 7.2 µM; with MOLT-4, 10 µM; in test [1], 14 µM; in the test with MCF7 it was > 50 µM; in the test on HeLa, 10 µM; in the test with DU-145, 11 µM. In addition, the IC50 with A549 is > 50 µM; in test [6], > 50 µM; in the test with NCI-H1975, 10 µM; in test [2], 9.9 µM; with HEK-293T, 147 µM; in test [3], 352 µM. Besides, the IC50 in test [4] and in test [5] was > 50 µM throughout.
Regarding `CC(=O)O[C@@H]1[C@@H](C)[C@@]2(O)[C@@H](C=C(CO)C[C@]3(O)C(=O)C(C)=C[C@@H]23)[C@@H]2C(C)(C)[C@]12OC(=O)C(C)C`, the IC50 was found to be 4 µM in the test with K562; 2.4 µM in the test with MOLT-4; 6.8 µM in test [1]; 13 µM in the test with MCF7; 3.9 µM in the test with HeLa; 7.2 µM in the test with DU-145. Further, the IC50 with A549 was 5.8 µM; in test [6] it was 13 µM; with NCI-H1975, 10 µM; in [2], 12 µM; in the test with HEK-293T, 292 µM; in test [3], > 500 µM. Moreover, the IC50 in test [4] and in [5] was > 50 µM each time.
With `CCC(C)C(=O)O[C@@]12[C@H](O)[C@@H](C)[C@]3(O)[C@@H]4C=C(C)C(=O)[C@@H]4CC(CO)=C[C@H]3[C@@H]1C2(C)C` (stereo partly drawn), the IC50 worked out at 8 µM with K562; 9.9 µM in the test with MOLT-4; 18 µM in [1]; 24 µM with MCF7; 10 µM in the test with HeLa; 10 µM in the test with DU-145. Besides, the IC50 in the test on A549 is 4.5 µM; in test [6] it was 5.4 µM; with NCI-H1975, 3.3 µM; in test [2] it was 9.8 µM; in the test with HEK-293T, 191 µM; in test [3] it was > 500 µM. In addition, the IC50 in test [4] and in test [5] was > 50 µM each time.
For `CCC(C)C(=O)O[C@@]12[C@H](OC(=O)c3ccccc3)[C@@H](C)[C@@]3(O)[C@@H](C=C(CO)C[C@]4(O)C(=O)C(C)=C[C@@H]34)[C@@H]1C2(C)C` (stereo partly drawn), the IC50 in the test with K562 came out at 15 µM; in the test with MOLT-4 it was 12 µM; in test [1], 17 µM; in the test on MCF7 it was 20 µM; with HeLa it was 4.6 µM; in the test with DU-145 it was 4.3 µM. Further, the IC50 in the test with A549 is 6.9 µM; in test [6], 10 µM; in the test on NCI-H1975, 3.3 µM; in test [2] it was 6.8 µM; in the test with HEK-293T it was 420 µM; in test [3], > 500 µM. Also, the IC50 in test [4] was 0.14 µM; in test [5] it was 8.5 µM.
Take `C/C=C(\C)C(=O)O[C@@H]1[C@@H](C)[C@@]2(O)[C@@H](C=C(CO)C[C@]3(O)C(=O)C(C)=C[C@@H]23)[C@@H]2C(C)(C)[C@]12OC(=O)C(C)C`: the IC50 is 4.4 µM with K562; 1.1 µM in the test on MOLT-4; 5.5 µM in test [1]; > 50 µM in the test on MCF7; 9.2 µM in the test with HeLa; 1.1 µM with DU-145. Further, the IC50 in the test with A549 was 32 µM; in [6] it was 43 µM; with NCI-H1975, 10 µM; in test [2] it was 1.2 µM; with HEK-293T it was 171 µM; in test [3] it was > 500 µM. Moreover, the IC50 in [4] and in test [5] was > 50 µM each time.
For the compound `C/C=C(\C)C(=O)O[C@@H]1[C@@H](C)[C@@]2(O)[C@@H](C(=O)C(CO)=C[C@]3(O)C(=O)C(C)=C[C@@H]23)[C@@H]2C(C)(C)[C@]12OC(=O)C(C)CC` (stereo partly drawn), the 50% inhibitory concentration (IC50) came to 17 µM in the test on K562; 4.8 µM in the test on MOLT-4; 21 µM in test [1]; 20 µM in the test with MCF7; 5 µM in the test with HeLa; 10 µM in the test on DU-145. Moreover, the IC50 was 19 µM with A549; 23 µM in test [6]; 10 µM in the test on NCI-H1975; 10 µM in test [2]; 455 µM in the test on HEK-293T; > 500 µM in [3]. Further, the IC50 in [4] and in test [5] was > 50 µM each time.
For the compound `CC(=O)O[C@H]1C(=O)[C@@]2(C)[C@H]([C@H](OC(=O)c3ccccc3)[C@]3(O)C[C@H](OC(=O)[C@H](O)[C@@H](NC(=O)c4ccccc4)c4ccccc4)C(C)=C1C3(C)C)[C@]1(OC(C)=O)CO[C@@H]1C[C@@H]2O` [PACLITAXEL], the IC50 was found to be 0.0052 µM with K562; 0.0022 µM with MOLT-4; 0.0025 µM in [1]; 0.0062 µM in the test on MCF7; 0.0034 µM with DU-145; 0.0051 µM in test [6]. Besides, the IC50 was determined as 0.0077 µM in the test on NCI-H1975 and 0.0018 µM in [2].
